Calb FLC = C. albicans growth inhibition with fluconazole, primary screen, CaCi-2 strain, Alamar Blue fluorescence; C. albicans CaCi-2 (fluconazole-resistant clinical isolate) + fluconazole, 48 h; growth inhibition, % (no concentration beside the values); hit rate 0.57% among 300,000; AID 1979, 2009;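 active = growth inhibition above about 58% in most replicates, limit read from the data, passing the limit was not always enough; inconclusive = exactly half the replicates above a set limit; inactive = most replicates below a set limit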;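 note: all wells also contain fluconazole at 8 µg/ml as a sub-toxic cotreatment; 0% = median of DMSO wells and 100% = median of geldanamycin control wells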
Beta apoptosis = inhibitors of cytokine-induced beta cell apoptosis, primary screen, luminescence; INS-1E cytokine-induced death, ATP luminescence, 48 h; percent of positive-control rescue, neutral wells zero; hit rate 0.8% among 300,000; protection from apoptosis, % (test concentration not listed);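 active = Every replicate reaches about 75%, or at least half do and their mean reaches it too, limit read from the data; inconclusive = At least half of replicates reach the limit but their mean does not; inactive = Under half of replicates reach the limit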;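 note: 0% = cytokine-treated negative control wells and 100% = positive control rescue; higher means more ATP so stronger rescue from cytokine killing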
CSC inhib = cancer stem cell viability inhibitors, primary screen, luminescence | cancer stem cell-like cells viability | inhibition, % at 7.5 µM | hit rate 1.1% among 300,000 | AID 2717, 2010; in the data active = inhibition above about 75%; inconclusive = no clear call, values can overlap the other calls; tested in HMLE shEcad cells
T cruzi repl = inhibitors of intracellular T. cruzi growth, primary screen, luminescence, NIH3T3 host cells; T. cruzi beta-gal in NIH3T3, 90 h; inhibition, % (no concentration beside the values); hit rate 1.4% among 300,000;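 active = mean inhibition across valid replicates above about 55%, limit read from the data; inconclusive = mean below that limit but half or more replicates reach it; inactive = mean below it, under half of replicates reach it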;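 note: signal also drops with host cell toxicity which is not excluded here; 0% = plate median of DMSO wells and 100% = zero luminescence signal; higher percent means less beta-gal luminescence so fewer parasites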
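System – NIH/3T3 host cells with β-galactosidase reporter T. cruzi · Doses – single 50 nL compound addition per well in DMSO · Reagent – 5000 T. cruzi trypomastigotes/well · Medium – Low-serum DMEM with 2% FBS · Timing – ≥90 h infection period, 3 h prior cell attachment · Evaluation – parasite load inhibition, % · Technique – GalScreen luminescence, 60 min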
Mdm2 MdmX PPI = inhibitors of human Mdm2-MdmX association, primary screen, cell-based, luminescence, split luciferase, SaOS-2, uHTS; Protein Mdm4 (Homo sapiens) + E3 ubiquitin-protein ligase Mdm2 (Homo sapiens), …; SaOS-2 split-luciferase Mdm2/MdmX complementation; inhibition, % at 8 µM; hit rate 3% among 330,000; AID 485346, 2010;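 active = inhibition of at least 50% at 8 µM in the primary screen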
Target sequence (O15151 whole entry, looked up): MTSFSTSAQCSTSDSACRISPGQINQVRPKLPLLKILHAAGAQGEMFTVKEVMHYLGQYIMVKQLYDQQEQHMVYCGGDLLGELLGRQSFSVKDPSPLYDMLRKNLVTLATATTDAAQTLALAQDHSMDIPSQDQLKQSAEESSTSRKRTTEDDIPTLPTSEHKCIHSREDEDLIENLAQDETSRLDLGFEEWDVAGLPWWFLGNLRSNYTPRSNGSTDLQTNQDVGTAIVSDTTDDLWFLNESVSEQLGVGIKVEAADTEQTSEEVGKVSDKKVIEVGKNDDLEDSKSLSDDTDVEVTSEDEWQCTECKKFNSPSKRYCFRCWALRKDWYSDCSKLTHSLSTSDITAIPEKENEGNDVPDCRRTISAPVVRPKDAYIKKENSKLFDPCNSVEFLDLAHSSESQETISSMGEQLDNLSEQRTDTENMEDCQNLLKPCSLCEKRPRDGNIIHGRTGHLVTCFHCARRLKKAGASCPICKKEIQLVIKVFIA
Target sequence (Q00987 whole entry, looked up): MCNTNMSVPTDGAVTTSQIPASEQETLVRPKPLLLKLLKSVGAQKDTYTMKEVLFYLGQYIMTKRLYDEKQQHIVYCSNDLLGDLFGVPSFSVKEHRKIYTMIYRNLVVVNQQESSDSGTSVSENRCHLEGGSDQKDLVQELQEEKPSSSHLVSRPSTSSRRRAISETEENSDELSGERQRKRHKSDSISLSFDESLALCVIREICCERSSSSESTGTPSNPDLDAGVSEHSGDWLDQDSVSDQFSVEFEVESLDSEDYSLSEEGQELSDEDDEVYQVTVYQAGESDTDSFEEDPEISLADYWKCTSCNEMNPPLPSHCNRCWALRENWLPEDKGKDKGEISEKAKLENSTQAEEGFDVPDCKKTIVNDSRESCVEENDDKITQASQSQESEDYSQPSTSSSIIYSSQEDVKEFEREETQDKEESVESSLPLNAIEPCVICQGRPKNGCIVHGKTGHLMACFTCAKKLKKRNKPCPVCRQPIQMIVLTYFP
SKKanGAS inh = S. pyogenes SKKanGAS growth inhibitors in kanamycin, primary screen, streptokinase expression inhibitor project, SKKanGAS strain, BacTiter-Glo luminescence. inhibition, % at 7.5 µM. 6 h. hit rate 1.3% among 300,000;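 active = mean replicate score, as percent of positive control median, at least 50; inconclusive = mean below 50 but one replicate at or above 50; inactive = mean and every replicate below 50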;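 note: strain carries kanamycin resistance gene driven by streptokinase promoter and grows in 40 µg/ml kanamycin; loss of luminescence reflects streptokinase promoter inhibition or plain growth inhibition; 0% = median of DMSO wells and 100% = positive control at its reference dose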
Starred values were filed as active, the others as inactive; ? = inconclusive; . = not tested or not shown. Shown are actives, neighbours in structure and some others; about 5.7% of the full set was active somewhere.

SMILES	Calb FLC	Beta apoptosis	CSC inhib	T cruzi repl	Mdm2 MdmX PPI	SKKanGAS inh
CC(C)(CNC(=S)NCCc1ccccc1)CNC(=S)NCCc1ccccc1	5	.	.	65*	.	-9
CC(=O)Oc1ccc(/C=N/NS(=O)(=O)c2ccccc2)cc1	-2	.	-3	-7	6	?
CC(=O)c1cccc(NC(=O)C(=O)Nc2cccc3ccccc23)c1	0	-1	9	-10	-47	1
CCc1ccc(N/C(SCc2cccc(F)c2)=C(/C#N)C(=O)NCc2ccco2)cc1	-23	26	21	57*	-18	6
CCn1c(=O)c2cc(C(=O)N(C)CC(OC)OC)sc2c2ccccc21	2	3	-6	13	-10	-7
O=C(Nc1ccc2nc(-c3cccs3)[nH]c2c1)c1cccs1	-16	32	7	-2	-2	0
CC(C)(C)OC(=O)N1CCC(NC(=O)c2nc[nH]c2C(=O)N2CCc3ccccc3C2)CC1	.	0	-20	.	10	.
CCn1cc(C(=O)O)c(=O)c2cnc(N3CCN(C(=S)Nc4ccccc4)CC3)nc21	5	-13	-4	2	15	-2
O=C(NCCc1nc2ccccc2[nH]1)c1cccc(Br)c1	18	2	-11	56*	-14	-19
O=C(C1CCCCC1)N(CCN1CCCC1)c1nc2ccccc2s1	-3	.	.	57*	-15	6
CCC/C=C(\CCC)C(NS(=O)(=O)c1ccc(C(F)(F)F)cc1)c1ccccc1 (configuration not stated)	14	53	102*	40	.	71*
CCn1c(C)nc2cc(C(N)=O)ccc21	-2	-2	2	-10	-39	2
O=c1[nH]c(=O)n(C2C[C@H](O)[C@@H](CO)O2)cc1C(F)(F)F (some centres not stated)	.	7	76*	.	31	.
CCOC(=O)c1c(NC(=O)CN2CCCCC2)sc2c1CCN(C(=O)OCC)C2	-24	10	?	60*	12	16
Clc1ccc(SCCOCCN2CCc3ccccc3C2)cc1	-11	-3	4	66*	4	2
CN1CCN(Cc2cccc(Oc3ccc(Cl)cc3)c2)CC1	-15	0	52	75*	13	-9
COc1ccc(-c2c[n+]3c4n2CCCCC4=C(c2ccc(Br)cc2)C3)cc1	-15	104*	39	53	.	15
O=C(COc1cccc(Cl)c1)Nc1ccccc1N1CCCCC1	-6	-6	13	41	-5	66*
CNC(=O)Nc1cc(NC(=O)NC)cc(C(F)(F)F)c1	4	-7	-8	-26	20	1
COc1ccc(CCNc2ncnc3c2oc2ccccc23)cc1OC	38	107*	-3	-21	19	4
CCOc1ccc(NC(=O)CCC(=O)Oc2ccc(C)cc2)cc1	4	-11	9	-12	-30	-1
Cc1ccc(/C=C/c2ccc(=O)n(Cc3ccccc3Cl)n2)cc1	23	1	24	28	20	69*
COCc1nnc(NC(=O)c2ccc(S(=O)(=O)N(CC(C)C)CC(C)C)cc2)o1	-10	4	26	-37	44	34
O=C(N/C(=C\c1cccc([N+](=O)[O-])c1)C(=O)N1CCOCC1)c1ccc([N+](=O)[O-])cc1	-8	-1	-2	-2	-10	0
O=C(/C=C/c1ccccc1)CC(=O)c1ccccc1O	4	5	18	-10	-39	50*
CCN(Cc1ccccc1)S(=O)(=O)c1ccc(C(=O)N(CCCN(C)C)c2nc3ccc(F)cc3s2)cc1	0	2	-12	37	47	12
CCOc1ccc(N(CC(=O)NCCc2ccccc2)C(=O)CCC(=O)Nc2nccs2)cc1	1	-3	-8	26	2	-5

Screening results: PubChem BioAssay, several laboratories
